# Experiments:
# [1] = Compound was tested for anti-rhinovirus type 1B activity in a plaque inhibition assay using monolayers of M-HeLa cells; format: functional, cell-based; details: Homo sapiens
# Homo sapiens = organism: Homo sapiens; assay: Inhibition of plaque formation at 8 uM concentration; format: functional
# Enterovirus [2] = assay: Inhibitory concentration against Rhinovirus 15; format: functional, organism-based
# rhinovirus B14 [3] = assay: Inhibitory concentration against Rhinovirus 14; format: functional, organism-based, Enterovirus; details: Rhinovirus B
# Enterovirus [4] = assay: Inhibitory concentration against Rhinovirus 2; format: functional, organism-based
# Enterovirus [5] = assay: Inhibitory concentration against Rhinovirus 13; format: functional, organism-based
# Enterovirus [6] = assay: Inhibitory concentration against Rhinovirus 12; format: functional, organism-based
# Enterovirus [7] = assay: Inhibitory concentration against Rhinovirus 1B; format: functional, organism-based
# Outline: (§1)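 Plaque reduction assay against rhinovirus 1B in M-HeLa cell monolayers. IC50 is the concentration giving 50% reduction of plaque formation; pI50 is taken as log (1000/IC50). A reference antiviral was run as a control.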
# Enterovirus [8] = assay: Inhibition of plaque formation at 2.5 uM concentration against Rhinovirus 3; format: functional
# Enterovirus [9] = assay: Inhibitory concentration against Rhinovirus 1A; format: functional, organism-based
# Enterovirus [10] = assay: Inhibition of plaque formation at 8 uM concentration against Rhinovirus 5; format: functional, organism-based
# Enterovirus [11] = assay: Inhibitory concentration against Rhinovirus 9; format: functional, organism-based
# Enterovirus [12] = assay: Inhibitory concentration against rhinovirus 19; format: functional, organism-based
# Enterovirus [13] = assay: Inhibitory concentration against rhinovirus 1B; format: functional, organism-based; outline: as §1
# Enterovirus [14] = assay: Inhibitory concentration against rhinovirus 18; format: functional, organism-based
# Enterovirus [15] = assay: Inhibitory concentration against rhinovirus 13; format: functional, organism-based
# Enterovirus [16] = assay: Inhibitory concentration against rhinovirus 21; format: functional, organism-based
# Enterovirus [17] = assay: Inhibitory concentration against rhinovirus 15; format: functional, organism-based
# Enterovirus [18] = assay: Inhibitory concentration against rhinovirus 1A; format: functional, organism-based
# rhinovirus B14 [19] = assay: Inhibitory concentration against rhinovirus 14; format: functional, organism-based, Enterovirus; details: Rhinovirus B
# Enterovirus [20] = assay: Inhibitory concentration against rhinovirus 5; format: functional, organism-based
# Enterovirus [21] = assay: Inhibitory concentration against rhinovirus 3; format: functional, organism-based
# Enterovirus [22] = assay: Inhibitory concentration against rhinovirus 30; format: functional, organism-based
# Enterovirus [23] = assay: Inhibitory concentration against rhinovirus 8; format: functional, organism-based
# Enterovirus [24] = assay: Inhibitory concentration against rhinovirus 4; format: functional, organism-based
# Enterovirus [25] = assay: Inhibitory concentration against rhinovirus 31; format: functional, organism-based
# Enterovirus [26] = assay: Inhibitory concentration against rhinovirus 9; format: functional, organism-based
# Enterovirus [27] = assay: Inhibitory concentration against rhinovirus 16; format: functional, organism-based
# Enterovirus [28] = assay: Inhibitory concentration against rhinovirus 29; format: functional, organism-based
smiles,measurement,setting,value
Cc1ccc(Cn2cnc3c(N(C)C)nc(C)nc32)cc1,IC50,[1],0.8 µM
Cc1ccc(Cn2cnc3c(N(C)C)nc(F)nc32)cc1,IC50,[1],0.34 µM
Cc1ccc(Cn2cnc3c(N(C)C)nc(Cl)nc32)cc1,IC50,[1],0.08 µM
CSc1nc(N(C)C)c2ncn(Cc3ccc(C)cc3)c2n1,IC50,[1],0.34 µM
CNc1nc(N(C)C)c2ncn(Cc3ccc(C)cc3)c2n1,IC50,[1],4.7 µM
Cc1ccc(Cn2cnc3c(N(C)C)nc(S(C)(=O)=O)nc32)cc1,IC50,[1],25 µM
same,inhibition,Homo sapiens,24%
CCc1nc(N(C)C)c2ncn(Cc3ccc(C)cc3)c2n1,IC50,[1],2.3 µM
Cc1ccc(Cn2cnc3c(N(C)C)ncnc32)cc1,IC50,[1],8.6 µM
Cc1ccc(Cn2cnc3c(N(C)C)nc(C(F)(F)F)nc32)cc1,IC50,Enterovirus [2],1 µM
same,IC50,[1],0.03 µM
same,IC50,rhinovirus B14 [3],1.2 µM
same,IC50,Enterovirus [4],5.7 µM
same,IC50,Enterovirus [5],2.6 µM
same,IC50,Enterovirus [6],2.6 µM
same,IC50,Enterovirus [7],0.03 µM
same,inhibition at 2.5 µM,Enterovirus [8],43%
same,IC50,Enterovirus [9],0.1 µM
same,Inhibition,Enterovirus [10],18%
same,IC50,Enterovirus [11],0.35 µM
Cc1ccc(Cn2cnc3c(N(C)C)nc(N)nc32)cc1,IC50,[1],31 µM
Cc1ccc(Cn2cnc3c(N(C)C)nc(N(C)C)nc32)cc1,IC50,Enterovirus [12],> 20 µM
same,IC50,Enterovirus [13],1.1 µM
same,IC50,Enterovirus [14],8.3 µM
same,IC50,Enterovirus [15],13 µM
same,IC50,[1],1.1 µM
same,IC50,Enterovirus [16],> 20 µM
same,IC50,Enterovirus [4],3.1 µM
same,IC50,Enterovirus [17],> 10 µM
same,IC50,Enterovirus [18],< 1.2 µM
same,IC50,rhinovirus B14 [19],7.9 µM
same,IC50,Enterovirus [20],17.7 µM
same,IC50,Enterovirus [21],> 10 µM
same,IC50,Enterovirus [22],2.9 µM
same,IC50,Enterovirus [23],14 µM
same,IC50,Enterovirus [24],> 10 µM
same,IC50,Enterovirus [25],15.1 µM
same,IC50,Enterovirus [26],3.5 µM
same,IC50,Enterovirus [27],> 20 µM
same,IC50,Enterovirus [28],4.9 µM

# Reference: ChEMBL document CHEMBL1124327, “Synthesis and structure-activity relationships of 2-substituted-6-(dimethylamino)-9-(4-methylbenzyl)-9H-purines with antirhinovirus activity” (J Med Chem, 1989)
